From ChEMBL document CHEMBL1275287, “Synthesis and molluscicidal evaluation of some new pyrazole, isoxazole, pyridine, pyrimidine, 1,4-thiazine and 1,3,4-thiadiazine derivatives incorporating benzofuran moiety” (Eur J Med Chem, 2010)
Active and inactive are the calls of the source. No cut-off for these calls is given here.

Tests used:
Format in all cases: functional, organism-based
Biomphalaria alexandrina [1] = experiment: Molluscicidal activity against Biomphalaria alexandrina at 1 ppm after 24 hrs
Method in brief: (§1)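 Field-collected snails (about 7 mm shell diameter) held in the lab 10 days before testing and fed lettuce daily. Compound dissolved with two drops Tween 20 plus 2 mL DMSO, then suspended in untreated raw Nile/canal water in aerated glass jars. Three concentrations between 1 and 10 ppm; ten snails per jar, 24 h at 25 °C. Triplicate runs; mean killed snails recorded. Controls received water with Tween 20/DMSO only.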

Biomphalaria alexandrina [2] = experiment: Molluscicidal activity against Biomphalaria alexandrina at 10 ppm after 24 hrs; method in brief: as §1
Biomphalaria alexandrina [3] = experiment: Molluscicidal activity against Biomphalaria alexandrina at 5 ppm after 24 hrs; method in brief: as §1

SMILES	Activity (Biomphalaria alexandrina [1])	Activity (Biomphalaria alexandrina [2])	Activity (Biomphalaria alexandrina [3])
O=C(/C=C/c1cn(-c2ccccc2)nc1-c1cc2ccccc2o1)c1cc2ccccc2o1	inactive	Active	Active
c1ccc(-n2cc(C3CC(c4cc5ccccc5o4)=NN3)c(-c3cc4ccccc4o3)n2)cc1 (stereo unspecified)	inactive	Active	Active
O=C(/C(Br)=C/c1cn(-c2ccccc2)nc1-c1cc2ccccc2o1)c1cc2ccccc2o1	inactive	inactive	inactive
O=C(Nc1ccc([N+](=O)[O-])cc1Cl)c1cc(Cl)ccc1O	Active	Active	Active
Cc1cn2c(nc1=O)S/C(=C\c1cn(-c3ccccc3)nc1-c1cc3ccccc3o1)C(c1cc3ccccc3o1)=N2	inactive	inactive	inactive
S=C1N=C(c2cn(-c3ccccc3)nc2-c2cc3ccccc3o2)CC(c2cc3ccccc3o2)N1 (stereo unspecified)	inactive	inactive	inactive
NC(=S)N1N=C(c2cc3ccccc3o2)CC1c1cn(-c2ccccc2)nc1-c1cc2ccccc2o1 (stereo unspecified)	inactive	inactive	inactive
c1ccc(-n2cc(C3CC(c4cc5ccccc5o4)=NO3)c(-c3cc4ccccc4o3)n2)cc1 (stereo unspecified)	inactive	inactive	inactive
C(=C1/Sc2nncn2N=C1c1cc2ccccc2o1)/c1cn(-c2ccccc2)nc1-c1cc2ccccc2o1	inactive	Active	Active
C(=C1/Sc2ccccc2N=C1c1cc2ccccc2o1)/c1cn(-c2ccccc2)nc1-c1cc2ccccc2o1	inactive	inactive	inactive
O=C(c1cc2ccccc2o1)C(Br)C(Br)c1cn(-c2ccccc2)nc1-c1cc2ccccc2o1 (stereo unspecified)	inactive	inactive	inactive
N#Cc1c(-c2cn(-c3ccccc3)nc2-c2cc3ccccc3o2)cc(-c2cc3ccccc3o2)nc1N	inactive	Active	Active
